The list is not random: actives were taken first. Their share in the collection is about 3.2%.
TRPML3 ag = human TRPML3 channel agonists, primary screen, cell-based, HEK293 TRPML3-YFP, Fluo-8 calcium fluorescence, 3 µM; 0.29% of 220,000 active; 100% = the carbachol control signal; Mucolipin-3 (Homo sapiens), Q8TDD5; activation, % at 3 µM;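 active means activation above its plate's cutoff, the mean activation of the plate's test wells plus 3 SD, cut at about 12% in these data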;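 further: 0% = DMSO only wells and 100% = carbachol wells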
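Test system – HEK293 line with stable expression of human TRPML3-YFP channel · Control set – carbachol 87 µM final as high control (100%), DMSO as low control (0%) · Signal – Fluo-8 calcium dye fluorescence, ex 470-495, em 515-575 nm · Incubation – 1-h 37 °C dye load, 5-s basal, 120-s post-compound reads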
OX1R antag-1 = OX1R (HCRTR1) antagonists, primary screen, fluorescence, CHO/OX1R cells, Fluo-8 calcium, orexin A; Orexin/Hypocretin receptor type 1 (Homo sapiens), O43613; Fluo-8 calcium fluorescence; inhibition, % at 5 µM; 0.43% of 330,000 active;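 active means inhibition above its plate's threshold, mean inhibition of all tested compounds on the plate plus 3 SD, cut at about 37% in these data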;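 further: 0% = orexin A challenge wells and 100% = SB-334867-A antagonist wells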
Target sequence (O43613 whole entry, looked up): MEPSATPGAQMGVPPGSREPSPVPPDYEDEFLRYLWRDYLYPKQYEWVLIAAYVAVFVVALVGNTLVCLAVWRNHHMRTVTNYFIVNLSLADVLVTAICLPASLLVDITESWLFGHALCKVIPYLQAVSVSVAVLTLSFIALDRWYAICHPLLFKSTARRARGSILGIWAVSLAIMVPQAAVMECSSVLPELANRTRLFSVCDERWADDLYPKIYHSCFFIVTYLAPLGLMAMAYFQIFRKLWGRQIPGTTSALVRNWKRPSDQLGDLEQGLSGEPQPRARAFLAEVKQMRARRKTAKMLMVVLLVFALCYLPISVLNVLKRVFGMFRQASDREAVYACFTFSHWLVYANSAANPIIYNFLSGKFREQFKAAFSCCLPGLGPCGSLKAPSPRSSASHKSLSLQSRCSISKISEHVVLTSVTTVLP
zfTRPN1 agonist = zebrafish TRPN1 channel agonists, primary screen, cell-based, HEK293, calcium fluorescence; 0.18% of 220,000 active; transient receptor potential cation channel N1 (TRPN1/NompC), Danio rerio; HEK293 zebrafish TRPN1-YFP, Fluo-8 calcium fluorescence; 100% = response to 87 µM carbachol; activation, % at 3 µM; AID 1424, 2008;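 active means activation above its plate's cutoff, the mean activation of test wells on that plate plus 3 SD, cut at about 19% in these data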;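 further: 0% = DMSO alone and 100% = 87 µM carbachol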
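System: zebrafish TRPN1-YFP in HEK293 cells / Dosing: 3 µM single point / Timing: dye loading 1 h at 37 °C, then 30 min room temperature / Signal: Fluo-8 calcium fluorescence, excitation 470-495 nm, emission 515-575 nm / Read-out basis: percent activation from peak over basal fluorescence ratio, control-normalized / Control set: high carbachol 87 µM, low DMSO alone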
CHO parental Ca = ATP-evoked calcium signal inhibitors, parental CHO, primary screen, counter-screen for OX1R antagonist project, cell-based, fluorescence, Fluo-8 calcium dye; parental CHO-K1, ATP-induced calcium, Fluo-8 fluorescence; inhibition, % at 5.6 µM; 0.63% of 330,000 active; AID 463079, 2010;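 active means inhibition above that plate's mean sample inhibition plus 3 SD, cut at about 26% in these data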;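 further: 0% = ATP-challenged DMSO wells and 100% = DMSO wells without ATP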
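Material: Parental CHO cells | Reagent: ATP | Compound dosing: Single nominal dose of 5.6 µM per compound | Detection: Intracellular calcium via Fluo-8 no-wash fluorescent dye | Read-out: % inhibition of ATP-induced calcium mobilization | Benchmarks: Low control ATP plus DMSO, high control DMSO only | Replicates: Singlicate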
OX1R antag-2 = antagonists of human orexin 1 receptor (OX1R); 1.8% of 330,000 active; Orexin/Hypocretin receptor type 1 (Homo sapiens), O43613; inhibition, % at 6.6 µM; OX1R-expressing cells, FRET antagonist read-out; in the data active means inhibition mostly above about 38%, no sharp cut-off; inactive means mostly below about 40%;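 further: 0% = agonist challenge alone and 100% = reference antagonist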
GPR7 antagonist = GPR7 receptor antagonists, primary screen, cell-based, fluorescence, single concentration; inhibition, % at 4.4 µM; 1.1% of 290,000 active; AID 1861, 2009; Neuropeptides B/W receptor type 1 (Homo sapiens), P48145; GPR7-expressing cells, fluorescence antagonist assay; in the data active means inhibition above about 16%, passing the limit was not always enough;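 further: cells stimulated with the agonist NPW; 0% = agonist with vehicle and 100% = vehicle without agonist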
Target sequence (P48145 whole entry, looked up): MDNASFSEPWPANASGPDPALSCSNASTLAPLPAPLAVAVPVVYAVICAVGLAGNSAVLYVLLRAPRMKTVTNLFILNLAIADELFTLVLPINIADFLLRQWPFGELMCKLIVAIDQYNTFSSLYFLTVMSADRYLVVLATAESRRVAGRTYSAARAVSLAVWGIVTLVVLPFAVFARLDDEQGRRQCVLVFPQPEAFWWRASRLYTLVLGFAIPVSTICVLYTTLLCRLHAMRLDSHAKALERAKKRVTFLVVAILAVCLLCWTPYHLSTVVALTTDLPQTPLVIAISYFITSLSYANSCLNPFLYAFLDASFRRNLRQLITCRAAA
OX1R Fluo8 conf = OX1R (HCRTR1) antagonists, confirmation, fluorescence, CHO/OX1R cells, Fluo-8 calcium, orexin A. 38% of 1,100 active. AID 492963, 2010. shares compounds with OX1R antag-1. inhibition, % at 5 µM. orexin A calcium Fluo-8 fluorescence; in the data active means inhibition above about 29%;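 further: 0% = agonist challenge alone and 100% = reference antagonist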
CHO Ca triplic = ATP-evoked calcium inhibition in parental CHO, counter-screen for OX1R antagonist project, cell-based, fluorescence, CHO-K1, triplicate; inhibition, % at 5.6 µM; ATP-induced calcium, Fluo-8 fluorescence; shares compounds with OX1R antag-1; 9.3% of 1,100 active;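 active means inhibition above a per-plate limit, the mean inhibition of that plate's test compounds plus 3 SD, cut at about 25% in these data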;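 further: 0% = ATP challenge with DMSO and 100% = DMSO without ATP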
OX1R HTRF conf = OX1R (HCRTR1) antagonists, confirmation, cell-based, HTRF; shares compounds with OX1R antag-2; OX1R-expressing cells, HTRF antagonist assay; inhibition, % at 6.6 µM; 49% of 1,800 active; in the data active means inhibition above about 55%;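 further: CHO cells expressing OX1R stimulated with orexin A at about EC80; 0% = agonist challenge alone and 100% = reference antagonist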
CHO-K1 HTRF = signal inhibition in parental CHO-K1 cells, counter-screen for OX1R antagonist project, cell-based, HTRF | AID 493232, 2011 | shares compounds with OX1R antag-2 | HTRF counterscreen | 48% of 1,800 active | inhibition, % at 6.6 µM; in the data active means inhibition above about 17%;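 further: 0% = agonist challenge with vehicle and 100% = vehicle alone without agonist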
Active calls of the source: *; . = not tested or not shown.

SMILES	TRPML3 ag	OX1R antag-1	zfTRPN1 agonist	CHO parental Ca	OX1R antag-2	GPR7 antagonist	OX1R Fluo8 conf	CHO Ca triplic	OX1R HTRF conf	CHO-K1 HTRF
COc1ccc(C(C)=O)c(Oc2ccc(S(=O)(=O)N3CCOCC3)cn2)c1	.	3.0	.	-17.7	3.2	.	.	.	.	.
Cc1cc(=O)oc2cc(O)c(N=Nc3ccccc3)cc12	0.8	12.3	2.1	-8.8	27.3	-9.6	.	.	.	.
Cc1cc(C(=O)NCc2cccc(Cl)c2)c2ccccc2n1	.	26.1	.	-11.3	86.8*	-9.5	30.9*	-2.7	66.9*	1.4
COc1cccc(-c2nc(CS(=O)(=O)CC(=O)Nc3cc(OC)ccc3OC)c(C)o2)c1	.	32.8	.	-16.9	78.4*	0.1	22.9	-8.7	84.9*	5.8
O=C(NC(Nc1ncc(S(=O)(=O)c2ccc([N+](=O)[O-])cc2)s1)(C(F)(F)F)C(F)(F)F)c1ccc(Cl)cc1	1.1	38.0	14.8	23.4	119.6*	14.2	30.1*	65.0*	57.8*	35.7*
Cc1ccc(SCc2c(C(=O)N/N=C/c3ccc4c(c3)OCO4)nnn2-c2nonc2N)cc1	.	34.1	.	-14.3	60.3*	-7.8	12.2	14.1	81.8*	6.8
COc1ccc(-c2cc(C(=O)c3c(N)n(C)c(=O)n(C)c3=O)c3ccccc3n2)cc1OC	-0.3	-13.3	0.3	-7.8	60.0	-10.7	.	.	.	.
COc1ccc(-c2ccc3nnc(SCC(N)=O)n3n2)cc1	0.7	5.0	-0.2	-7.1	54.5	-1.1	.	.	.	.
Cc1ccc(CNC(=O)CNC(=S)N(Cc2ccccc2)Cc2ccccc2F)cc1	-0.2	.	-0.1	.	.	-7.9	.	.	.	.
COc1ccc(OCC(=O)Nc2cccc3cccnc23)cc1	-0.5	27.9	-2.2	-24.4	87.0*	-7.0	4.4	-4.5	33.0	4.1
Cc1ccc(S(=O)(=O)N2CCCCC2)cc1NC(=O)CNc1ccc(C(F)(F)F)cc1	.	-1.4	.	21.7	12.9	.	.	.	.	.
CCN(CC)c1ccc(/C=C(\C#N)c2ccccn2)cc1	2.7	34.0	2.8	-6.9	80.0*	-3.8	4.4	-7.1	89.5*	9.0
Cc1ccc2nc(NC(=O)c3ccco3)sc2c1	1.1	-9.3	0.2	8.3	38.9	-1.9	.	.	.	.
O=C(CSc1nc2ncccc2[nH]1)Nc1ccccc1-c1ccccc1	.	33.1	.	-19.0	71.7*	3.0	31.1*	-4.9	72.0*	6.1
CCc1cccc2c(C(=O)C(NC(C)CC)c3ccccc3)c[nH]c12 (stereo unspecified)	.	-9.7	.	-16.0	22.6	10.8	.	.	.	.
O=S(=O)(CCSc1nc2ccccc2o1)c1nc2ccccc2s1	-0.2	61.6*	-1.2	-1.2	41.1*	-6.0	13.8	14.4	36.9	-4.2
O=C(CN1C(=O)NC(c2ccccc2)(c2ccccc2)C1=O)NCCc1ccc(F)cc1	.	36.4	.	-17.3	68.7*	.	31.4*	1.2	56.3*	-0.5
COc1ccc(NC(=O)CN(C)C(=O)CSCC(=O)Nc2ccc(C)cc2)cc1	.	-17.0	.	-12.5	12.7	.	.	.	.	.
C=CCNc1nc(C(=O)OCC(=O)NCc2cccc(Cl)c2)cs1	.	-27.1	.	-7.6	6.8	.	.	.	.	.
Cc1ccc(C(C)C)cc1S(=O)(=O)Nc1cccnc1	.	-17.3	.	0.0	3.5	-0.4	.	.	.	.
CCOC(=O)c1c(C)[nH]c(C)c1C(=O)Cn1nnc(-c2ccccc2C)n1	0.8	29.3	-0.2	6.4	54.5*	-17.8	28.9*	6.8	64.6*	6.7
CCc1sc(C(=O)Nc2ccc3nc(C)sc3c2)cc1C	.	64.9*	.	-23.3	81.4*	.	52.8*	-21.1	89.9*	16.4
CN(CC(=O)Nc1c(Cl)cccc1Cl)C(=O)c1ccccc1-c1nc2ccccc2s1	.	-45.1	.	-32.9	38.0	.	.	.	.	.
COc1ccc(OC)c(NC(=O)c2cc3ccccc3o2)c1	-0.7	40.9*	-0.4	-6.8	85.4*	0.9	-0.5	-7.3	51.6	12.1
CC1CN(S(=O)(=O)c2cccc(C(=O)NCc3ccccn3)c2)CC(C)O1 (stereo unspecified)	.	-13.2	.	-7.9	3.8	.	.	.	.	.
SMILES	TRPML3 ag	OX1R antag-1	zfTRPN1 agonist	CHO parental Ca	OX1R antag-2	GPR7 antagonist	OX1R Fluo8 conf	CHO Ca triplic	OX1R HTRF conf	CHO-K1 HTRF
CCOC(=O)N/N=C\c1ccc(OC(=O)c2ccco2)cc1	0.1	-22.3	0.5	-10.8	8.7	-0.3	.	.	.	.
COc1cc(C)ccc1OCC(=O)OCC(=O)c1[nH]c(C)c(C(C)=O)c1C	.	11.2	.	-3.8	5.1	.	.	.	.	.
CCc1ccc(N2CC(C(=O)Nc3cc(C)on3)CC2=O)cc1 (stereo unspecified)	1.0	-21.4	1.8	-7.1	23.3	-4.6	.	.	.	.
O=C(OCC(=O)N1CCCC1)c1cc(Cl)ccc1[N+](=O)[O-]	.	-3.0	.	-10.4	53.7	-3.9	.	.	.	.
COc1ccc(CCNC(=O)CCC(=O)N2CCOc3ccc(C)cc32)cc1OC	.	-16.2	.	-7.7	4.9	-8.1	.	.	.	.
C=CCN1C(=O)/C(=C/c2ccc(O)c(OC)c2)S/C1=N/c1nccs1	15.8*	40.6	32.1*	30.6	89.0*	-9.9	36.3*	21.5	65.7*	12.7
Cc1ccc(OCCNC(=O)CNC(=O)c2ccc(Cl)c([N+](=O)[O-])c2)cc1	.	-21.7	.	-11.1	19.6	.	.	.	.	.
O=C1NC[C@H](c2ccccc2)OC(=O)[C@H](Cc2ccc(F)cc2)C/C=C\C[C@H]1CC(=O)N(CCO)Cc1ccccc1	.	54.0*	.	-23.3	54.0*	.	30.1*	2.8	50.1	5.0
Cc1cccc(NC(=O)[C@@H]2CCCN2S(=O)(=O)c2ccc(Cl)cc2)c1	.	73.6*	.	-22.0	90.7*	.	54.7*	-27.0	88.7*	4.0
COc1ccccc1CNC(=O)C(=O)NCCC1CCCCN1S(=O)(=O)c1ccc(C)cc1 (stereo unspecified)	.	-15.7	.	2.1	33.9	.	.	.	.	.
CCn1c(N2CCN(C(=S)NCC(C)C)CC2)nc2ccccc21	0.8	-11.7	1.2	-7.4	0.0	-4.1	.	.	.	.
